A word on the MIC: it is the smallest concentration in the dilution series that meets the test's criterion for growth inhibition. One may read the Ki as a measure of affinity in units of concentration, obtained from inhibition or displacement. By Km is commonly meant the concentration of substrate that gives half-maximal velocity. By kcat is commonly meant the number of substrate molecules converted per active site and unit of time at saturation.

The structures appear in SMILES notation. Converted amounts (≈) assume the structure as drawn.

The test system of one test is Shigella sonnei. The test is described as follows: Antimicrobial activity against Shigella sonnei UIH-1 expressing beta-lactamase CTX-M-64 by broth microdilution method. The class given is functional. The following applies: Shigella sonnei, UIH-1; read-out: MIC. Summed up: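 MICs determined by CLSI broth microdilution on an automated panel system. […] Susceptibility categories assigned by CLSI criteria.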
With `CO/N=C(\C(=O)N[C@@H]1C(=O)N2C(C(=O)O)=C(CSc3nc(=O)c(O)nn3C)CS[C@H]12)c1csc(N)n1` [CEFTRIAXONE], the MIC was 1020 µg/mL (≈ 1850 µM).

`CC1(C)S[C@@H]2[C@H](NC(=O)[C@H](N)c3ccc(O)cc3)C(=O)N2[C@H]1C(=O)O` [AMOXICILLIN]: the MIC worked out at 2 µg/mL (≈ 5.47 µM).

On to `CO/N=C(\C(=O)N[C@@H]1C(=O)N2C(C(=O)[O-])=C(C[n+]3cccc4c3CCC4)CS[C@H]12)c1csc(N)n1` [CEFPIROME], for which the MIC is > 16 µg/mL.

In the case of `CO/N=C(\C(=O)N[C@@H]1C(=O)N2C(C(=O)[O-])=C(C[N+]3(C)CCCC3)CS[C@H]12)c1csc(N)n1`, the MIC is > 32 µg/mL.

Regarding `CC(C)(O/N=C(\C(=O)N[C@@H]1C(=O)N2C(C(=O)[O-])=C(C[n+]3ccccc3)CS[C@H]12)c1csc(N)n1)C(=O)O` [CEFTAZIDIME], the minimum inhibitory concentration (MIC) was 32 µg/mL (≈ 58.5 µM).

`COCC1=C(C(=O)O)N2C(=O)[C@@H](NC(=O)/C(=N\OC)c3csc(N)n3)[C@H]2SC1` [CEFPODOXIME]: the minimum inhibitory concentration (MIC) is > 64 µg/mL.

A further test has as its system Escherichia coli. Briefly: Antimicrobial activity against rifampicin-resistant Escherichia coli X1037 by broth microdilution method in presence of 4 ug/ml beta-lactamase inhibitor clavulanic acid. The test is classed as functional.
Conditions: not given
A general note: Dilution methods test growth across graded concentrations, often in twofold steps.
Consider `CC(C)(O/N=C(\C(=O)N[C@@H]1C(=O)N2C(C(=O)[O-])=C(C[n+]3ccccc3)CS[C@H]12)c1csc(N)n1)C(=O)O` [CEFTAZIDIME], for which the MIC is ≤ 0.12 µg/mL.

Another test has as its system Escherichia coli. The test is described as follows: Antimicrobial activity against rifampicin-resistant Escherichia coli X1037 transconjugant by broth microdilution method in presence of beta-lactamase inhibitor clavulanic acid.
Conditions: not given
As for `CC1(C)S[C@@H]2[C@H](NC(=O)[C@H](N)c3ccc(O)cc3)C(=O)N2[C@H]1C(=O)O` [AMOXICILLIN], the minimal inhibitory concentration (MIC) was found to be 2 µg/mL.

Another test has as its system Escherichia coli. Briefly: Antimicrobial activity against Escherichia coli XL-1 Blue harboring plasmid CL1920 by broth microdilution method in presence of 4 ug/ml beta-lactamase inhibitor clavulanic acid. The class given is functional.
Conditions: not given
In the case of `CC(C)(O/N=C(\C(=O)N[C@@H]1C(=O)N2C(C(=O)[O-])=C(C[n+]3ccccc3)CS[C@H]12)c1csc(N)n1)C(=O)O` [CEFTAZIDIME], the MIC is ≤ 0.12 µg/mL.

The next test deals with Shigella sonnei. Briefly: Antimicrobial activity against Shigella sonnei UIH-1 expressing beta-lactamase CTX-M-64 by broth microdilution method in presence of 4 ug/ml beta-lactamase inhibitor clavulanic acid.
Conditions: not given
The test is classed as functional.
Regarding `CC(C)(O/N=C(\C(=O)N[C@@H]1C(=O)N2C(C(=O)[O-])=C(C[n+]3ccccc3)CS[C@H]12)c1csc(N)n1)C(=O)O` [CEFTAZIDIME], the minimal inhibitory concentration (MIC) is ≤ 0.12 µg/mL.

Molecular target in another test: not listed separately
The test is described as follows: Inhibition of Shigella sonnei UIH-1 beta-lactamase CTX-M-64 by spectrophotometry in presence of 100 uM nitrocefin.
Conditions: not given
The method in brief:
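Recombinant CTX-M-64 was expressed from pET29a in E. coli BL21(DE3)pLysS (0.5 mM IPTG, 3 h, 37°C). It was purified by SP cation exchange (MES pH 6.0, NaCl gradient) then gel filtration. Enzyme was preincubated 5 min at 37°C with varied clavulanic acid before adding 100 μM nitrocefin. Hydrolysis was read at 485 nm in 50 mM phosphate pH 7.0, 37°C. IC50 is the inhibitor level halving the rate.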
Turning to `CC(C)(O/N=C(\C(=O)N[C@@H]1C(=O)N2C(C(=O)[O-])=C(C[n+]3ccccc3)CS[C@H]12)c1csc(N)n1)C(=O)O` [CEFTAZIDIME], the Ki is > 10 mM.

The subject of a further test is Escherichia coli. Briefly: Antimicrobial activity against rifampicin-resistant Escherichia coli X1037 by broth microdilution method in presence of beta-lactamase inhibitor clavulanic acid.
Conditions: not given
For the compound `CC1(C)S[C@@H]2[C@H](NC(=O)[C@H](N)c3ccc(O)cc3)C(=O)N2[C@H]1C(=O)O` [AMOXICILLIN], the minimum inhibitory concentration (MIC) is ≤ 1 µg/mL.

Another test concerns Shigella sonnei.
Test: not given
To be noted: UIH-1.
As to `CO/N=C(\C(=O)N[C@@H]1C(=O)N2C(C(=O)[O-])=C(C[N+]3(C)CCCC3)CS[C@H]12)c1csc(N)n1`, the kcat/Km stood at 1.3 ×10⁵ /M/s.

The subject of a further test is Escherichia coli. The test is described as follows: Antimicrobial activity against Escherichia coli XL-1 Blue harboring plasmid CL1920 by broth microdilution method in presence of beta-lactamase inhibitor clavulanic acid.
Conditions: not given
Consider `CC1(C)S[C@@H]2[C@H](NC(=O)[C@H](N)c3ccc(O)cc3)C(=O)N2[C@H]1C(=O)O` [AMOXICILLIN], for which the MIC was 2 µg/mL.

In the next test the test system is Escherichia coli. The test is described as follows: Antimicrobial activity against rifampicin-resistant Escherichia coli X1037 transconjugant by broth microdilution method. The class given is functional.
Conditions: not given
`CO/N=C(\C(=O)N[C@@H]1C(=O)N2C(C(=O)O)=C(CSc3nc(=O)c(O)nn3C)CS[C@H]12)c1csc(N)n1` [CEFTRIAXONE] showed an MIC of 2050 µg/mL (≈ 3690 µM).

`CC1(C)S[C@@H]2[C@H](NC(=O)[C@H](N)c3ccc(O)cc3)C(=O)N2[C@H]1C(=O)O` [AMOXICILLIN] yielded an MIC of 2 µg/mL (≈ 5.47 µM).

On to `CO/N=C(\C(=O)N[C@@H]1C(=O)N2C(C(=O)[O-])=C(C[n+]3cccc4c3CCC4)CS[C@H]12)c1csc(N)n1` [CEFPIROME], for which the MIC was > 16 µg/mL.

Turning to `CO/N=C(\C(=O)N[C@@H]1C(=O)N2C(C(=O)[O-])=C(C[N+]3(C)CCCC3)CS[C@H]12)c1csc(N)n1`, the MIC is > 32 µg/mL.

`CC(C)(O/N=C(\C(=O)N[C@@H]1C(=O)N2C(C(=O)[O-])=C(C[n+]3ccccc3)CS[C@H]12)c1csc(N)n1)C(=O)O` [CEFTAZIDIME] had an MIC of 64 µg/mL (≈ 117 µM).

As to `COCC1=C(C(=O)O)N2C(=O)[C@@H](NC(=O)/C(=N\OC)c3csc(N)n3)[C@H]2SC1` [CEFPODOXIME], the MIC is > 64 µg/mL.

The next test relates to Escherichia coli. Briefly: Antimicrobial activity against Escherichia coli XL-1 Blue transconjugant harboring beta-lactamase CTX-M-64 by broth microdilution method. The class given is functional. The following applies: Escherichia coli, XL-1 Blue; read-out: MIC.
As for `CO/N=C(\C(=O)N[C@@H]1C(=O)N2C(C(=O)O)=C(CSc3nc(=O)c(O)nn3C)CS[C@H]12)c1csc(N)n1` [CEFTRIAXONE], the MIC turned out to be 2050 µg/mL (≈ 3690 µM).

`CC1(C)S[C@@H]2[C@H](NC(=O)[C@H](N)c3ccc(O)cc3)C(=O)N2[C@H]1C(=O)O` [AMOXICILLIN]: the MIC turned out to be 8 µg/mL (≈ 21.9 µM).

For the compound `CO/N=C(\C(=O)N[C@@H]1C(=O)N2C(C(=O)[O-])=C(C[n+]3cccc4c3CCC4)CS[C@H]12)c1csc(N)n1` [CEFPIROME], the MIC was > 16 µg/mL.

For `CO/N=C(\C(=O)N[C@@H]1C(=O)N2C(C(=O)[O-])=C(C[N+]3(C)CCCC3)CS[C@H]12)c1csc(N)n1`, the MIC was > 32 µg/mL.

Regarding `CC(C)(O/N=C(\C(=O)N[C@@H]1C(=O)N2C(C(=O)[O-])=C(C[n+]3ccccc3)CS[C@H]12)c1csc(N)n1)C(=O)O` [CEFTAZIDIME], the MIC was found to be 2050 µg/mL (≈ 3750 µM).

In the case of `COCC1=C(C(=O)O)N2C(=O)[C@@H](NC(=O)/C(=N\OC)c3csc(N)n3)[C@H]2SC1` [CEFPODOXIME], the MIC is > 64 µg/mL.

The test system of a further test is Shigella sonnei. The test is described as follows: Activity at Shigella sonnei UIH-1 beta-lactamase CTX-M-64 by spectrophotometry.
Conditions: not given
The method in brief: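 Recombinant enzyme from E. coli BL21(DE3)pLysS/pET29a, purified by cation exchange and gel filtration. Assays at 37°C in 50 mM phosphate pH 7.0, six substrate concentrations, UV-vis readout. Km and kcat from Michaelis-Menten fits of initial rates.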
Regarding `CO/N=C(\C(=O)N[C@@H]1C(=O)N2C(C(=O)[O-])=C(C[N+]3(C)CCCC3)CS[C@H]12)c1csc(N)n1`, the Km is 505 µM and the kcat stood at 67.7 s⁻¹.

The next test concerns Escherichia coli. Briefly: Antimicrobial activity against rifampicin-resistant Escherichia coli X1037 transconjugant by broth microdilution method in presence of 4 ug/ml beta-lactamase inhibitor clavulanic acid.
Conditions: not given
The class given is functional.
In the case of `CC(C)(O/N=C(\C(=O)N[C@@H]1C(=O)N2C(C(=O)[O-])=C(C[n+]3ccccc3)CS[C@H]12)c1csc(N)n1)C(=O)O` [CEFTAZIDIME], the MIC is ≤ 0.12 µg/mL.

In a further test the test system is Escherichia coli. The test is described as follows: Antimicrobial activity against Escherichia coli XL-1 Blue harboring plasmid CL1920 by broth microdilution method. The test is classed as functional.
Conditions: not given
With `CO/N=C(\C(=O)N[C@@H]1C(=O)N2C(C(=O)O)=C(CSc3nc(=O)c(O)nn3C)CS[C@H]12)c1csc(N)n1` [CEFTRIAXONE], the MIC was ≤ 0.25 µg/mL.

For the compound `CC1(C)S[C@@H]2[C@H](NC(=O)[C@H](N)c3ccc(O)cc3)C(=O)N2[C@H]1C(=O)O` [AMOXICILLIN], the MIC turned out to be 2 µg/mL (≈ 5.47 µM).

As to `CO/N=C(\C(=O)N[C@@H]1C(=O)N2C(C(=O)[O-])=C(C[n+]3cccc4c3CCC4)CS[C@H]12)c1csc(N)n1` [CEFPIROME], the minimum inhibitory concentration (MIC) was ≤ 1 µg/mL.

As to `CC(C)(O/N=C(\C(=O)N[C@@H]1C(=O)N2C(C(=O)[O-])=C(C[n+]3ccccc3)CS[C@H]12)c1csc(N)n1)C(=O)O` [CEFTAZIDIME], the MIC is ≤ 0.25 µg/mL.

As for `COCC1=C(C(=O)O)N2C(=O)[C@@H](NC(=O)/C(=N\OC)c3csc(N)n3)[C@H]2SC1` [CEFPODOXIME], the MIC was ≤ 0.5 µg/mL.

The next test relates to Shigella sonnei. The test is described as follows: Antimicrobial activity against Shigella sonnei UIH-1 expressing beta-lactamase CTX-M-64 by broth microdilution method in presence of beta-lactamase inhibitor clavulanic acid.
Conditions: not given
In the case of `CC1(C)S[C@@H]2[C@H](NC(=O)[C@H](N)c3ccc(O)cc3)C(=O)N2[C@H]1C(=O)O` [AMOXICILLIN], the minimal inhibitory concentration (MIC) came out at 2 µg/mL.

The next test deals with Escherichia coli. The test is described as follows: Antimicrobial activity against Escherichia coli XL-1 Blue transconjugant harboring beta-lactamase CTX-M-64 by broth microdilution method in presence of 4 ug/ml beta-lactamase inhibitor clavulanic acid. The test is classed as functional.
Conditions: not given
Consider `CC1(C)S[C@@H]2[C@H](NC(=O)[C@H](N)c3ccc(O)cc3)C(=O)N2[C@H]1C(=O)O` [AMOXICILLIN], for which the MIC is 8 µg/mL.

As to `CC(C)(O/N=C(\C(=O)N[C@@H]1C(=O)N2C(C(=O)[O-])=C(C[n+]3ccccc3)CS[C@H]12)c1csc(N)n1)C(=O)O` [CEFTAZIDIME], the minimum inhibitory concentration (MIC) was ≤ 0.5 µg/mL.

For another test, the system named is Escherichia coli. The test is described as follows: Antimicrobial activity against rifampicin-resistant Escherichia coli X1037 by broth microdilution method. The test is classed as functional.
Conditions: not given
For the compound `CO/N=C(\C(=O)N[C@@H]1C(=O)N2C(C(=O)O)=C(CSc3nc(=O)c(O)nn3C)CS[C@H]12)c1csc(N)n1` [CEFTRIAXONE], the MIC is ≤ 0.25 µg/mL.

With `CC1(C)S[C@@H]2[C@H](NC(=O)[C@H](N)c3ccc(O)cc3)C(=O)N2[C@H]1C(=O)O` [AMOXICILLIN], the MIC is ≤ 1 µg/mL.

As to `CO/N=C(\C(=O)N[C@@H]1C(=O)N2C(C(=O)[O-])=C(C[n+]3cccc4c3CCC4)CS[C@H]12)c1csc(N)n1` [CEFPIROME], the MIC is ≤ 1 µg/mL.

For `CC(C)(O/N=C(\C(=O)N[C@@H]1C(=O)N2C(C(=O)[O-])=C(C[n+]3ccccc3)CS[C@H]12)c1csc(N)n1)C(=O)O` [CEFTAZIDIME], the MIC was ≤ 0.25 µg/mL.

For `COCC1=C(C(=O)O)N2C(=O)[C@@H](NC(=O)/C(=N\OC)c3csc(N)n3)[C@H]2SC1` [CEFPODOXIME], the MIC is ≤ 0.5 µg/mL.

The values above are taken from ChEMBL document CHEMBL1629574, “Novel chimeric beta-lactamase CTX-M-64, a hybrid of CTX-M-15-like and CTX-M-14 beta-lactamases, found in a Shigella sonnei strain resistant to various oxyimino-cephalosporins, including ceftazidime” (Antimicrob Agents Chemother, 2009).
